Data from ChEMBL document CHEMBL1126202, “Dual-action penems and carbapenems” (J Med Chem, 1992).

Experiments:
Bacteroides fragilis [1] = test: In vitro antibacterial activity against Bacteroides fragilis F117A; type: functional
How it was run: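 MIC by broth dilution in microtiter plates, run in an oxygen-free hydrogen–carbon dioxide atmosphere. Medium: Schaedler's broth with coenzyme I and hemin added.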

Hathewaya histolytica = test: In vitro antibacterial activity against clostridium histolyticum 503-86; type: functional
How it was run: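 Anaerobic MIC, run in microtiter plates in Schaedler's broth supplemented with coenzyme I and hemin. Incubated in an oxygen-free hydrogen–carbon dioxide atmosphere.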

Escherichia coli [2] = test: In vitro antibacterial activity against Escherichia coli 25922; type: functional
How it was run: (§1)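 MIC was determined by agar dilution on Mueller-Hinton agar. Serial 2-fold aqueous dilutions were diluted 10-fold in agar to give final concentrations of 128 to 0.0156 μg/mL. Plates were inoculated by Steers replicator with overnight broth cultures diluted 100-fold.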

Proteus vulgaris [3] = test: In vitro antibacterial activity against proteus vulgaris ATCC 6380 (constitutive beta-lactamase producer); type: functional
How it was run: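 Proteus MICs were determined by agar dilution on Mueller-Hinton agar containing 3% agar. Serial 2-fold dilutions gave final concentrations of 128 to 0.0156 μg/mL. Plates were replicator-inoculated with 100-fold-diluted overnight broth cultures.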

Staphylococcus aureus = test: In vitro antibacterial activity against Staphylococcus aureus 753 (constitutive beta-lactamase producer); type: functional
How it was run: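 MIC by agar dilution on Mueller-Hinton agar. Compounds were serially 2-fold diluted in water, final 128 to 0.0156 μg/mL in agar. Inoculum: overnight broth culture diluted 100-fold, applied with a Steers replicator.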

Streptococcus pneumoniae = test: In vitro antibacterial activity against streptococcus pneumoniae 6301; type: functional
How it was run: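 Streptococcal MICs were determined by agar dilution on brain heart infusion agar supplemented with 20 units/mL bovine liver catalase. Final concentrations were 128 to 0.0156 μg/mL from 2-fold dilutions. Inocula were overnight broth cultures diluted 100-fold, applied by Steers replicator.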

Citrobacter freundii [4] = test: In vitro antibacterial activity against citrobacter freundii BS-16 (constitutive beta-lactamase producer); type: functional; how it was run: as §1
Escherichia coli [5] = test: Effect on replication DNA biosynthesis in Escherichia coli H560 (permeabilised cells).; type: functional, organism-based
How it was run: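 Toluene-permeabilized E. coli H560 cells were used. Replicative DNA synthesis was measured as ATP-dependent [3H]thymidine incorporation into trichloroacetic acid-insoluble material. IC50 is the concentration giving 50% inhibition.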

[6] = molecular target: Penicillin-binding protein 1A (Escherichia coli K-12) (UniProt P02918); test: Concentration inhibiting [14C]- Penicillin G binding to Escherichia coli UB1005 PBP1a (penicillin binding protein) 90 kDa
Penicillin-binding protein 1A (Escherichia coli K-12), sequence (P02918 whole entry, looked up): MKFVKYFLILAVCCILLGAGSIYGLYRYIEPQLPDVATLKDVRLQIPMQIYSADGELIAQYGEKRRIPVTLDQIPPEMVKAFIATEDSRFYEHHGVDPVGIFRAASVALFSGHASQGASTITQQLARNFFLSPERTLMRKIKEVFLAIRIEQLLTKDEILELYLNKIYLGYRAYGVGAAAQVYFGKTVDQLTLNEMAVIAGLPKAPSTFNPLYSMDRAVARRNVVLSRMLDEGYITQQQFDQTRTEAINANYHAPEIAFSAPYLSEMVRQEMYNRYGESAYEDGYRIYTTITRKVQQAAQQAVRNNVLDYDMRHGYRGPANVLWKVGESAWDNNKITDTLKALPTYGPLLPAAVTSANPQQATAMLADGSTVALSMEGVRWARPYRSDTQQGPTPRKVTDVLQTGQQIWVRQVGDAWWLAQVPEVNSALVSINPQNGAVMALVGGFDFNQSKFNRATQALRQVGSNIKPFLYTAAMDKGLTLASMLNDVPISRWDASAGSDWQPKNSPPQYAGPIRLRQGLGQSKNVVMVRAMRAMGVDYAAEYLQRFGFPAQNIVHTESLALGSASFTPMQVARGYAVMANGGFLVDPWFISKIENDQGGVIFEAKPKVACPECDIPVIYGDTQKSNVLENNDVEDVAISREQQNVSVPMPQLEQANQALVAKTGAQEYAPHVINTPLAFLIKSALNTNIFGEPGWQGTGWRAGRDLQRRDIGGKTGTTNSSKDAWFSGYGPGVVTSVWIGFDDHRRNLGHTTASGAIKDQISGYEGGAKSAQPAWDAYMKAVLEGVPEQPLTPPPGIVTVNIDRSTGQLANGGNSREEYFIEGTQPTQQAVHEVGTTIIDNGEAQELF

Bacteroides fragilis [7] = test: In vitro antibacterial activity against Bacteroides fragilis S2; type: functional
How it was run: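 Anaerobic MICs were determined in microtiter plates in Schaedler's broth supplemented with coenzyme I and hemin. Incubation was under an oxygen-free hydrogen-carbon dioxide atmosphere.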

Citrobacter freundii [8] = test: In vitro antibacterial activity against Citrobacter freundii BS-16 (constitutive beta-lactamase producer); type: functional; how it was run: as §1
Enterobacter cloacae = test: In vitro antibacterial activity against Enterobacter cloacae P99 (constitutive beta-lactamase producer); type: functional
[9] = molecular target: T1, Penicillin-binding protein 2b (Staphylococcus aureus) (UniProt Q9XDB3); test: Concentration inhibiting [14C]- Penicillin G binding to Staphylococcus aureus ATCC 29213 Penicillin binding protein 3, 75 kDa
T1 sequence (whole entry): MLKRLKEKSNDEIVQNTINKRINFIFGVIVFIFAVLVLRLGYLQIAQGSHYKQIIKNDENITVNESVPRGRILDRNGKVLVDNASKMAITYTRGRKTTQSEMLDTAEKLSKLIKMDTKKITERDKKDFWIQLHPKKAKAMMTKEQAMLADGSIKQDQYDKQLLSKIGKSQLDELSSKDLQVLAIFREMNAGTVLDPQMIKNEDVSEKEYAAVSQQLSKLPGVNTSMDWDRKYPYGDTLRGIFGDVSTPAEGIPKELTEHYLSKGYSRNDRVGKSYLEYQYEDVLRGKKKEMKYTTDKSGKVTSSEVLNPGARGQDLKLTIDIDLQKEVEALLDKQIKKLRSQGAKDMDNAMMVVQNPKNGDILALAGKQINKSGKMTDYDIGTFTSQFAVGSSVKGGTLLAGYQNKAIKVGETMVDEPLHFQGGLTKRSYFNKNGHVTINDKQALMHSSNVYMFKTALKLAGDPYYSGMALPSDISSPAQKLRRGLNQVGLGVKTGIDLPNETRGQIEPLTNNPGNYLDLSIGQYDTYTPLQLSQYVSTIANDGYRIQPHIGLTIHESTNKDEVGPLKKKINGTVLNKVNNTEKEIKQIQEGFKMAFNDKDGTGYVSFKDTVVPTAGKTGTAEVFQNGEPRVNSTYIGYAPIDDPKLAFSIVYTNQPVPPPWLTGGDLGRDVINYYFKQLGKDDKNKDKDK

Proteus vulgaris [10] = test: In vitro antibacterial activity against Proteus vulgaris ATCC 6380 (constitutive beta-lactamase producer); type: functional
How it was run: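 Proteus MICs were determined by agar dilution on Mueller-Hinton agar containing 3% agar. Plates were replicator-inoculated with 100-fold-diluted overnight broth cultures.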

[11] = Stability in pH 7.4 phosphate buffer at 37 degree C.; type: physicochemical
How it was run: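 Compounds were held in pH 7.4 phosphate buffer at 37 °C and monitored by reverse-phase HPLC on a PRP-1 column with UV detection at 275–286 nm. The mobile phase was 0.01 M tetradecyltrimethylammonium bromide in pH 8.2 phosphate/acetonitrile. Product-peak decline was followed to at least 50%, and half-life was taken from semilogarithmic plots.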

[12] = molecular target: T2, Penicillin-binding protein 1 (Staphylococcus aureus (strain COL)) (UniProt F4NA86); test: Concentration inhibiting [14C]- Penicillin G binding to Staphylococcus aureus ATCC 29213 Penicillin binding protein 1 87 kDa
T2 sequence (whole entry): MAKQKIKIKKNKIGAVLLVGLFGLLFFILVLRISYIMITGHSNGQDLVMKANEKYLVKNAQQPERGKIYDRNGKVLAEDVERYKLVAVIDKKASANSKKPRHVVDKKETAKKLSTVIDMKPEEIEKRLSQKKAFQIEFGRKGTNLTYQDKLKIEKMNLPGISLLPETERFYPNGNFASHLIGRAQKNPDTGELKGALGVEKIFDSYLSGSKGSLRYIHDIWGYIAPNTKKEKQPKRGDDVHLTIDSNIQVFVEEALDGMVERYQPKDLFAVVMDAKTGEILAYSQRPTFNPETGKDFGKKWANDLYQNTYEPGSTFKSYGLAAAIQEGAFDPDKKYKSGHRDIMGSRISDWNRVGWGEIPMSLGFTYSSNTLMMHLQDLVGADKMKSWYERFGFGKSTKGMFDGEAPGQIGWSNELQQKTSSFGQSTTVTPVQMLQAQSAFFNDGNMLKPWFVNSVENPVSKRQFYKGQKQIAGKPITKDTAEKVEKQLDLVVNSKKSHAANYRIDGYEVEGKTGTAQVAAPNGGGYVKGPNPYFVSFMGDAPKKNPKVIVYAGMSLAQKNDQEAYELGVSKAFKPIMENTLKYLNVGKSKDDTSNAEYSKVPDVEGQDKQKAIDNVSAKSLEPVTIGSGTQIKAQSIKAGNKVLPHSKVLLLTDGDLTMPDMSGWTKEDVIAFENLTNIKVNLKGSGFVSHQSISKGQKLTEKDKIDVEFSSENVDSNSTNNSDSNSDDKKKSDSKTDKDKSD

Structure (SMILES): C[C@@H](O)[C@H]1C(=O)N2C(C(=O)[O-])=C(COC(=O)N3CCN(c4cc5c(cc4F)c(=O)c(C(=O)O)cn5C4CC4)CC3)S[C@H]12.[Na+]
- MIC (Bacteroides fragilis [1]): 1 µg/mL
- MIC (Hathewaya histolytica): 0.25 µg/mL
- MIC (Escherichia coli [2]): 0.06 µg/mL
- MIC (Proteus vulgaris [3]): 0.0625 µg/mL
- MIC (Staphylococcus aureus): 4 µg/mL
- MIC (Streptococcus pneumoniae): 0.0313 µg/mL
- MIC (Citrobacter freundii [4]): 0.125 µg/mL
- IC50 (Escherichia coli [5]): 3 µg/mL
- IC90 [6]: 2 µg/mL

Structure (SMILES): C[C@@H](O)[C@H]1C(=O)N2C(C(=O)[O-])=C(CO)S[C@H]12.[Na+]
- MIC (Bacteroides fragilis [1]): 64 µg/mL
- MIC (Bacteroides fragilis [7]): < 0.125 µg/mL
- MIC (Citrobacter freundii [8]): 4 µg/mL
- MIC (Enterobacter cloacae): 8 µg/mL
- IC90 [9]: 10 µg/mL
- MIC (Proteus vulgaris [10]): 8 µg/mL

Structure (SMILES): C[C@@H](O)[C@H]1C(=O)N2C(C(=O)[O-])=C(COC(=O)c3cn(CCF)c4c(F)c(N5CCN(C)CC5)c(F)cc4c3=O)S[C@H]12.[Na+]
- half-life [11]: 52 h
- MIC (Hathewaya histolytica): < 0.125 µg/mL
- MIC (Escherichia coli [2]): 0.25 µg/mL
- IC90 [12]: 0.5 µg/mL
- IC90 [9]: 0.5 µg/mL
- MIC (Proteus vulgaris [3]): 0.25 µg/mL
- MIC (Staphylococcus aureus): 2 µg/mL
- MIC (Streptococcus pneumoniae): < 0.0156 µg/mL
- MIC (Citrobacter freundii [4]): 0.5 µg/mL
- IC50 (Escherichia coli [5]): 4.7 µg/mL
- IC90 [6]: 2 µg/mL
